Activity calls are given as the source filed them. No cut-off for these calls is given here.
How the values were obtained:
[1] = target: Poly [ADP-ribose] polymerase 1 (Homo sapiens, UniProt P09874); test: Inhibition of PARP1 (unknown origin) after 15 mins by fluorometric analysis
YCC-3/D [2] = test: Potentiation of cisplatin-induced cytotoxicity against human YCC-3/D cells assessed as reduction in cisplatin IC50 at 50 uM co-treated with cisplatin after 36 hrs by MTS assay; assay type: functional, cell-based
YCC-3 = test: Potentiation of cisplatin-induced cytotoxicity against human YCC-3 cells assessed as reduction in cisplatin IC50 at 50 uM incubated for 8 hrs prior to cisplatin-addition measured after 36 hrs by MTS assay; assay type: functional, cell-based
YCC-3/D [3] = test: Potentiation of cisplatin-induced cytotoxicity against human YCC-3/D cells assessed as reduction in cisplatin IC50 at 50 uM incubated for 8 hrs prior to cisplatin-addition measured after 36 hrs by MTS assay; assay type: functional, cell-based
Outline: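 Pretreatment format: cells seeded at 2500 cells/well, incubated overnight at 37 °C/5% CO2, exposed to PARP-1 inhibitor at 50 µM for 8 h. Inhibitor medium removed, cisplatin added over a concentration series for 36 h. MTS added for 2 h at 37 °C, absorbance read at 490 nm. Triplicate; cisplatin IC50 from % growth inhibition vs cisplatin concentration.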

[4] = Cytotoxicity against human YCC-3/D cells after 36 hrs by MTS assay; assay type: cell-based
Outline: (§1)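 Cells (YCC-3 parent, or YCC-3/D cisplatin-resistant line kept at 2.5 µg/mL cisplatin) seeded at 5000 cells/well, incubated overnight at 37 °C/5% CO2, then exposed to compound for 36 h. Medium replaced with MTS-containing medium for 2 h at 37 °C, absorbance read at 490 nm. Triplicate; IC50 taken from plot of % growth inhibition vs concentration.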

[5] = Cytotoxicity against human YCC-3 cells after 36 hrs by MTS assay; assay type: cell-based; settings: YCC-3, 36 h; outline: as §1

Poly [ADP-ribose] polymerase 1, sequence (P09874 whole entry): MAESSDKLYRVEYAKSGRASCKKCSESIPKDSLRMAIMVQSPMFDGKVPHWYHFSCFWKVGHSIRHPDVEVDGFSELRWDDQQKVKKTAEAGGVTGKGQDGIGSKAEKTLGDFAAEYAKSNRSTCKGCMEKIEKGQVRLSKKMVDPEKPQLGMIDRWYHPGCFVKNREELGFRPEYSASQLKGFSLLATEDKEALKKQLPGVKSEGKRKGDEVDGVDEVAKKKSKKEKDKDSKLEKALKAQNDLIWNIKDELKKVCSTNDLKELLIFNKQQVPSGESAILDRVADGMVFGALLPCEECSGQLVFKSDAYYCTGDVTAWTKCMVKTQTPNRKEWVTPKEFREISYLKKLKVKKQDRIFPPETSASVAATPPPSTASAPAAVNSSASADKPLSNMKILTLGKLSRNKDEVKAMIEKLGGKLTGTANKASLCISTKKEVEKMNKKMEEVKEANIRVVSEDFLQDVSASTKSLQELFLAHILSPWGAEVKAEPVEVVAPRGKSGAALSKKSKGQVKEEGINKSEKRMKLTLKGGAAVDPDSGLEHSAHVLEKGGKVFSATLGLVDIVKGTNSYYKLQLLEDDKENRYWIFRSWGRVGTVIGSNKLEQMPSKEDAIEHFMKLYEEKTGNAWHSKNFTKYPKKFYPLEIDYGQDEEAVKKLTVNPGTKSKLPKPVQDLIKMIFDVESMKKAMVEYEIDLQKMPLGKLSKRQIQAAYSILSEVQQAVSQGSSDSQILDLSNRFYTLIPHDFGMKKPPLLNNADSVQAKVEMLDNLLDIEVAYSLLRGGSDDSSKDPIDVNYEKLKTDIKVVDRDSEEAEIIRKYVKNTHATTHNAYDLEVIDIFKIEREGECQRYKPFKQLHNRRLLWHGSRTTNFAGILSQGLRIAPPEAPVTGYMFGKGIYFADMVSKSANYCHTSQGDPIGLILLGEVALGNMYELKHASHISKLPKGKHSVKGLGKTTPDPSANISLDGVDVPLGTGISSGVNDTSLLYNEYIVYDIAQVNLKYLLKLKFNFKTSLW

Row | SMILES | IC50 [1] [nM] | Activity (YCC-3/D [2]) | Activity (YCC-3) | Activity (YCC-3/D [3]) | IC50 [4] [nM] | IC50 [5] [nM]
1 | O=c1[nH]c(CCCN2CCN(c3cccc(Cl)c3)CC2)nc2ccccc12 | 1010 |  |  |  |  | 
2 | CCCCc1nc2ccccc2c(=O)[nH]1 | 8890 |  |  |  |  | 
3 | O=c1[nH]c(CCCN2CC=C(c3ccc(F)cc3)CC2)nc2ccccc12 | 304 |  |  |  |  | 

More lines, main results first:

Row | IC50 [1] [nM] | SMILES | Activity (YCC-3/D [2]) | Activity (YCC-3) | Activity (YCC-3/D [3]) | IC50 [4] [nM] | IC50 [5] [nM]
4 | 79 | O=c1[nH]c(CCCN2CCC(c3ccccc3)CC2)nc2ccccc12 | inactive | inactive | Active | 96300 | 126000
5 | 189 | COc1ccccc1N1CCN(CCCc2nc3ccccc3c(=O)[nH]2)CC1 |  |  |  |  | 
6 | 388 | O=c1[nH]c(CCCN2CCC(c3ccc(Cl)cc3)CC2)nc2ccccc12 |  |  |  |  | 
7 | 77 | O=c1[nH]c(CCCN2CCN(c3ccc(F)cc3)CC2)nc2ccccc12 | inactive | inactive | Active | > 200000 | > 200000

Source: ChEMBL document CHEMBL2375246, “In silico identification of poly(ADP-ribose)polymerase-1 inhibitors and their chemosensitizing effects against cisplatin-resistant human gastric cancer cells” (Bioorg Med Chem Lett, 2013)
